Source: ChEMBL document CHEMBL1124838, “5-Hydroxytryptamine (5-HT3) receptor antagonists. 2. 1-Indolinecarboxamides” (J Med Chem, 1990)

Each compound was assayed against Serotonin 3 (5-HT3) receptor (Rattus norvegicus) (UniProt P35563+Q9JJ16) (assay: Antagonist potency to 5-hydroxytryptamine 3 receptor was assayed by antagonism of the 5-HT-evoked reflex bradycardia [Bezold-Jarisch(BJ) reflex] in rats).
Type: functional
In short: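 Male rats (260–290 g) anesthetized with urethane (1.25 g/kg ip); blood pressure and heart rate recorded. 5-HT given repeatedly at a submaximal 6 μg/kg iv, and heart-rate changes quantified. Test drug given iv before 5-HT. ID50 is the dose that cuts the 5-HT-evoked response to 50% of control.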

| SMILES | ID50 [µg/kg] |
| --- | --- |
| CN1C2CCC1CC(NC(=O)N1CCc3cc(Cl)ccc31)C2 (centres undefined) | > 10 |
| CN1C2CCC1CC(OC(=O)N1CCc3ccccc31)C2 (centres undefined) | 4.3 |
| CN1C2CCC1CC(NC(=O)N1CC3(CCCC3)c3ccccc31)C2 (centres undefined) | 1.2 |
| CN1C2CCC1CC(NC(=O)N1CC3(CC3)c3ccccc31)C2 (centres undefined) | 3.5 |
| CC1Cc2ccccc2N1C(=O)NC1CC2CCC(C1)N2C (centres undefined) | 0.8 |
| CCN1C2CCC1CC(NC(=O)N1CCc3ccccc31)C2 (centres undefined) | > 10 |
| CC1c2ccccc2N(C(=O)NC2CC3CCC(C2)N3C)C1C (centres undefined) | 0.5 |
| CN1C2CCC1CC(NC(=O)N1CCc3cc([N+](=O)[O-])ccc31)C2 (centres undefined) | > 10 |
| CN1C2CCC1CC(NC(=O)N1CCc3cc(F)ccc31)C2 (centres undefined) | > 10 |
| CN1C2CCC1CC(NC(=O)N1CC(c3ccccc3)c3ccccc31)C2 (centres undefined) | 1.8 |
| CCC1CN(C(=O)NC2CC3CCC(C2)N3C)c2ccccc21 (centres undefined) | 1.5 |
| CC1N(C(=O)NC2CC3CCC(C2)N3C)c2ccccc2C1(C)C (centres undefined) | 1.4 |
| CN1C2CCC1CC(NC(=O)C1=CC(C)(C)c3ccccc31)C2 (centres undefined) | 1 |
| CN1C2CCCC1CC(NC(=O)c1nn(C)c3ccccc13)C2 (centres undefined) | 0.7 |
| CN1C2CCC1CC(NC(=O)N1CC3(CCCCC3)c3ccccc31)C2 (centres undefined) | 3.6 |
| COc1ccc2c(c1)CCN2C(=O)NC1CC2CCC(C1)N2C (centres undefined) | > 10 |
| CN1C2CCCC1CC(NC(=O)N1CCc3ccccc31)C2 (centres undefined) | 12.5 |

The next lines start with the values.

| ID50 [µg/kg] | SMILES |
| --- | --- |
| 1.4 | CN1C2CCC1CC(NC(=O)N1CCc3ccccc31)C2 (centres undefined) |
| 1.6 | Cc1cn(C(=O)NC2CC3CCC(C2)N3C)c2ccccc12 (centres undefined) |
| 7.1 | CN1C2CCC1CC(NC(=O)n1ccc3ccccc31)C2 (centres undefined) |
| 5.1 | CN1C2CCC1CC(NC(=O)n1cc(-c3ccccc3)c3ccccc31)C2 (centres undefined) |
| > 100 | CN1C2CCC1CC(NC(=O)N1CCCc3ccccc31)C2 (centres undefined) |
| 3 | CC1CN(C(=O)NC2CC3CCC(C2)N3C)c2ccccc21 (centres undefined) |
| 2 | CCc1cn(C(=O)NC2CC3CCC(C2)N3C)c2ccccc12 (centres undefined) |
